Measurements: ChEMBL document CHEMBL4311940, “Design, Synthesis, and Biological Evaluation of 4-Methyl Quinazoline Derivatives as Anticancer Agents Simultaneously Targeting Phosphoinositide 3-Kinases and Histone Deacetylases” (J Med Chem, 2019)
pIC50: −log10 of the molar value.

Experiments:
[1] = Toxicity in ip dosed ICR mouse assessed as maximum tolerated dose; type: organism-based; details: in vivo
In short: (§1)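 Male ICR mice, 6−8 weeks old, given one dose; vehicle 0.5% cmc with Tween 80 for oral dosing, saline for intraperitoneal dosing. Clinical signs observed and body weights recorded for 7 consecutive days after dosing to set the maximum tolerated dose.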

[2] = Toxicity in po dosed ICR mouse assessed as maximum tolerated dose; type: organism-based; details: in vivo; in short: as §1
HCT-116 [3] = experiment: Antiproliferative activity against human HCT116 cells after 96 hrs by MTT assay; type: functional, cell-based; details: HCT-116, 96 h
Histone deacetylase 11 = Histone deacetylase 11 (Homo sapiens, UniProt Q96DB2); experiment: Inhibition of recombinant human full length HDAC11 expressed in baculovirus infected Sf9 insect cells using Ac-peptide as substrate preincubated for 15 mins followed by substrate addition and measured after 1 hr
Sequence of Histone deacetylase 11 (Q96DB2 whole entry, canonical isoform): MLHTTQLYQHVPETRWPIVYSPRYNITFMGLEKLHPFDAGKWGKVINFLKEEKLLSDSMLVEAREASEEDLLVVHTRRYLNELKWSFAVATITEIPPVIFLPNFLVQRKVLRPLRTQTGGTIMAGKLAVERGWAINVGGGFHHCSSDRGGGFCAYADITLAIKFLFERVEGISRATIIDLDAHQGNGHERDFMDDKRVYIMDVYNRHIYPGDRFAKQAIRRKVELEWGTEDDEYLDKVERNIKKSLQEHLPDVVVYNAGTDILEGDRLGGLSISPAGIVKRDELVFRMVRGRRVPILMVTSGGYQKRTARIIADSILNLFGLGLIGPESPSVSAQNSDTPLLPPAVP
In short: (§2)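 Recombinant HDAC isoforms mixed with serially diluted compound in assay buffer for 15 min at room temperature. Ac-peptide substrate then added and incubated 1 h at room temperature. Signal read on a plate reader; IC50 by curve fitting.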

Histone deacetylase 4 = Histone deacetylase 4 (Homo sapiens, UniProt P56524); experiment: Inhibition of recombinant human full length HDAC4 expressed in baculovirus infected Sf9 insect cells using Ac-peptide as substrate preincubated for 15 mins followed by substrate addition and measured after 1 hr; in short: as §2
Sequence of Histone deacetylase 4 (P56524 whole entry): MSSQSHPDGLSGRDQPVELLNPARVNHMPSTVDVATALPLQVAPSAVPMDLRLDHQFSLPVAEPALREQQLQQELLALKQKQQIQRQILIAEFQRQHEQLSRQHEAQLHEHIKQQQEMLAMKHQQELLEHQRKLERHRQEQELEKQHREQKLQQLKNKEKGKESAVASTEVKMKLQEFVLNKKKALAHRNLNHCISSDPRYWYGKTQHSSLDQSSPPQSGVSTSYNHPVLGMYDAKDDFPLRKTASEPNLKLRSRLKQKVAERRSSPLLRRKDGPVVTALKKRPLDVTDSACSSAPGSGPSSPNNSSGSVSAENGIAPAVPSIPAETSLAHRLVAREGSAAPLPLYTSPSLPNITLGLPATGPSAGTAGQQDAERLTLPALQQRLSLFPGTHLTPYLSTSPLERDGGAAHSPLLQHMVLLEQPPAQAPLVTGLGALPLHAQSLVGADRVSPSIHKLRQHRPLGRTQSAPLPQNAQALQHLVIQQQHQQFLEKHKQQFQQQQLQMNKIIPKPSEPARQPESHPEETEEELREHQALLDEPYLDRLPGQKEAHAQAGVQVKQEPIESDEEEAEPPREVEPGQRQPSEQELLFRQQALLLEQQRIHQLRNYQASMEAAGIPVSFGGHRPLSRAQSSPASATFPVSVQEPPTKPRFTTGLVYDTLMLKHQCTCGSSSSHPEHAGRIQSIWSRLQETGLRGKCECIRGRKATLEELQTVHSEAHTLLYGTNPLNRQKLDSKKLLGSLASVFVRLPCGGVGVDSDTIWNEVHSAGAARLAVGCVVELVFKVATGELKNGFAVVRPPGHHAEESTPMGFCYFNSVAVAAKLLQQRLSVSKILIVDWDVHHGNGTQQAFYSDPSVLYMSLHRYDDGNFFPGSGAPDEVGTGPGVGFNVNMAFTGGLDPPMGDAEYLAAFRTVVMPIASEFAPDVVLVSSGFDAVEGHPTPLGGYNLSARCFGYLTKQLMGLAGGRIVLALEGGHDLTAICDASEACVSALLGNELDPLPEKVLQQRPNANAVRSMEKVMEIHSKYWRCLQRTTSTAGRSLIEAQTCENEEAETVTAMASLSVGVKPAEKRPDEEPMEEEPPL

Histone deacetylase 2 = Histone deacetylase 2 (Homo sapiens, UniProt Q92769); experiment: Inhibition of recombinant human full length HDAC2 expressed in baculovirus infected Sf9 insect cells using Ac-peptide as substrate preincubated for 15 mins followed by substrate addition and measured after 1 hr; in short: as §2
Sequence of Histone deacetylase 2 (Q92769 whole entry, canonical isoform): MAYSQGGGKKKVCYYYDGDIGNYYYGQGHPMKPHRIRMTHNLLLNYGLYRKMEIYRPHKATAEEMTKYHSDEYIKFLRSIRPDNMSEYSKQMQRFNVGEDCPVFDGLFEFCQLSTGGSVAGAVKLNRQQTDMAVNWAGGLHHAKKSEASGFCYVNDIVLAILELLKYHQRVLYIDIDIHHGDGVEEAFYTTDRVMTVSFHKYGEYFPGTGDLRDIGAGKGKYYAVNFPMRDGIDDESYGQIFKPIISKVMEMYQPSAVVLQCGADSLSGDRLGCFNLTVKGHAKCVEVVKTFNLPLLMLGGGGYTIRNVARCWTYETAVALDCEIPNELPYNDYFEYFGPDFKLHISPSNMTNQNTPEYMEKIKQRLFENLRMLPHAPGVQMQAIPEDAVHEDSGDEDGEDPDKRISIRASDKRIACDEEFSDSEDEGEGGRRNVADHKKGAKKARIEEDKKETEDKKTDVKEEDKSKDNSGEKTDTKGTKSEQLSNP

[4] = molecular target: Phosphatidylinositol 4,5-bisphosphate 3-kinase catalytic subunit gamma isoform (Homo sapiens, UniProt P48736); experiment: Inhibition of recombinant human His-tagged PIK3CG expressed in baculovirus expression system using PIP2 as substrate incubated for 1 hr by ADP-glo assay
Sequence of Phosphatidylinositol 4,5-bisphosphate 3-kinase catalytic subunit gamma isoform (P48736 whole entry, canonical isoform): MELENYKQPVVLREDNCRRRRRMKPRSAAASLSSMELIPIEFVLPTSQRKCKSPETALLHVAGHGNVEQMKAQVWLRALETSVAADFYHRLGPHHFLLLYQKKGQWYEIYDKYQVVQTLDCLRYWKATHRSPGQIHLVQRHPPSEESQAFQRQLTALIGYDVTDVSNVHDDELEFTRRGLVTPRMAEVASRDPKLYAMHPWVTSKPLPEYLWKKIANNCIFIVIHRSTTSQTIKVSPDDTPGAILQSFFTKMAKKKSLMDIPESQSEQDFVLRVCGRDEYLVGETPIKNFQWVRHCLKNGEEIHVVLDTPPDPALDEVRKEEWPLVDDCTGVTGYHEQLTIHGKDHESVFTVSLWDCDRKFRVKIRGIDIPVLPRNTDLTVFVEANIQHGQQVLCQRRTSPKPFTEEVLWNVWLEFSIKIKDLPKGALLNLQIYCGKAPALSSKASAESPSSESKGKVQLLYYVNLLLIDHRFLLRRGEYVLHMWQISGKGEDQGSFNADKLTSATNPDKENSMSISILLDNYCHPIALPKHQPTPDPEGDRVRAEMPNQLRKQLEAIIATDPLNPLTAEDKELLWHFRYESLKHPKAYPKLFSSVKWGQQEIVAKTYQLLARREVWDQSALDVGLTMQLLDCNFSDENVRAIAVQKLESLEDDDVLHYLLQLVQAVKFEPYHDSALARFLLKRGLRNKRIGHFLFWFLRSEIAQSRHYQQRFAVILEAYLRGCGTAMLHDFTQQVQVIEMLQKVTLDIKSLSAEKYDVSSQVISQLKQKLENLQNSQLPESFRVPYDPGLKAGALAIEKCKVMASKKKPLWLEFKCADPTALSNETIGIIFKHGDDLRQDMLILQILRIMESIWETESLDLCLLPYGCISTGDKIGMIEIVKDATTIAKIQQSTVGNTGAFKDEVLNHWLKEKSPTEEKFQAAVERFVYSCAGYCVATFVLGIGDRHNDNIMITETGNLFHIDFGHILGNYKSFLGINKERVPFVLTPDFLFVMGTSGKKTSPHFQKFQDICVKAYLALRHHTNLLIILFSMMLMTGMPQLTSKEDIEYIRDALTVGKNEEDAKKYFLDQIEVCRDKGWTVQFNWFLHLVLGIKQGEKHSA
In short: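 Recombinant PI3Kβ, -γ or -δ, serially diluted compound, PIP2 substrate and ATP combined in kinase buffer. Incubated 1 h at room temperature in the dark, then stopped with ADP-Glo reagent. Luminescence read after kinase detection reagent; IC50 by curve fitting.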

[5] = molecular target: Serine/threonine-protein kinase mTOR (Homo sapiens, UniProt P42345); experiment: Inhibition of recombinant human N-terminal FLAG-tagged mTOR (1362 to end amino acids) using ULight-4E-BP1 as substrate incubated for 1 hr by LANCE Ultra assay
In short: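 mTOR protein, compound, ULight-4E-BP1 (Thr37/46) peptide and ATP in kinase buffer, 30 min at room temperature. LANCE detection buffer with EDTA and Eu-anti-phospho-4E-BP1 (Thr37/46) antibody added, then 1 h equilibration at room temperature. TR-FRET read; IC50 by curve fitting.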

HCT-116 [6] = experiment: Induction of apoptosis in human HCT116 cells assessed as early apoptotic cells at 20 nM after 48 hrs by Annexin V-FITC/propidium iodide staining-based flow cytometric analysis (reference value: 1.33%); type: functional
HCT-116 [7] = experiment: Induction of apoptosis in human HCT116 cells assessed as early apoptotic cells at 100 nM after 48 hrs by Annexin V-FITC/propidium iodide staining-based flow cytometric analysis (reference value: 1.33%); type: functional
HCT-116 [8] = experiment: Induction of apoptosis in human HCT116 cells assessed as late apoptotic cells at 100 nM after 48 hrs by Annexin V-FITC/propidium iodide staining-based flow cytometric analysis (reference value: 3.87%); type: functional
HCT-116 [9] = experiment: Induction of apoptosis in human HCT116 cells assessed as early apoptotic cells at 500 nM after 48 hrs by Annexin V-FITC/propidium iodide staining-based flow cytometric analysis (reference value: 1.33%); type: functional
HCT-116 [10] = experiment: Induction of apoptosis in human HCT116 cells assessed as necrotic cells at 500 nM after 48 hrs by Annexin V-FITC/propidium iodide staining-based flow cytometric analysis (reference value: 5.23%); type: functional
[11] = Tmax in ICR mouse at 3 mg/kg, iv measured after 0.033 to 24 hrs by LC/MS/MS analysis; type: ADME, organism-based; details: in vivo
In short: (§3)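 Male-unspecified ICR mice, 3 per group iv (3 mg/kg in 10% DMSO/saline) and 5 per group po (30 mg/kg in 0.5% cmc/0.3% Tween 80). Blood sampled 0.033 (iv) or 0.083 (po) to 24 h. Plasma extracted with acetonitrile, analysed by LC/MS/MS; noncompartmental analysis.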

[12] = Tmax in ICR mouse at 30 mg/kg, po measured after 0.083 to 24 hrs by LC/MS/MS analysis; type: ADME, organism-based; details: in vivo; in short: as §3
[13] = Cmax in ICR mouse at 3 mg/kg, iv measured after 0.033 to 24 hrs by LC/MS/MS analysis; type: ADME, organism-based; parameters: dose 3 mg/kg, route intravenous; details: in vivo
In short: (§4)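 ICR mice; iv 3 mg/kg in 10% DMSO/saline (3 mice/group), blood at 0.033, 0.083, 0.25, 0.5, 1, 2, 4, 8, 12, 24 h; po 30 mg/kg as 0.5% cmc/0.3% Tween 80 suspension (5 mice/group), blood at 0.083–24 h. Plasma extracted with acetonitrile, LC/MS/MS; parameters by noncompartmental analysis.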

[14] = Cmax in ICR mouse at 30 mg/kg, po measured after 0.083 to 24 hrs by LC/MS/MS analysis; type: ADME, organism-based; parameters: dose 30 mg/kg, route oral; details: in vivo; in short: as §4
[15] = AUC (0 to t) in ICR mouse at 3 mg/kg, iv measured after 0.033 to 24 hrs by LC/MS/MS analysis; type: ADME, organism-based; parameters: dose 3 mg/kg, time upper 24 hr, time lower 0.033 hr, route intravenous; details: in vivo; in short: as §4
[16] = AUC (0 to t) in ICR mouse at 30 mg/kg, po measured after 0.083 to 24 hrs by LC/MS/MS analysis; type: ADME, organism-based; parameters: time upper 24 hr, dose 30 mg/kg, time lower 0.083 hr, route oral; details: in vivo; in short: as §4
[17] = AUC (0 to infinity) in ICR mouse at 30 mg/kg, po measured after 0.083 to 24 hrs by LC/MS/MS analysis; type: ADME, organism-based; parameters: dose 30 mg/kg, time infinity, route oral; details: in vivo; in short: as §4
HCT-8 = experiment: Antiproliferative activity against human HCT8 cells after 96 hrs by MTT assay; type: functional, cell-based; details: HCT-8, 96 h
U-87 MG = experiment: Antiproliferative activity against human U87 cells after 96 hrs by MTT assay; type: functional, cell-based, U-87MG ATCC
NCI-H460 = experiment: Antiproliferative activity against human NCI-H460 cells after 96 hrs by MTT assay; type: functional, cell-based; details: NCI-H460, 96 h
SW1990 = experiment: Antiproliferative activity against human SW1990 cells after 96 hrs by MTT assay; type: functional, cell-based; details: SW1990, 96 h
DU-145 = experiment: Antiproliferative activity against human DU145 cells after 96 hrs by MTT assay; type: functional, cell-based; details: DU-145, 96 h
HepG2 = experiment: Antiproliferative activity against human HepG2 cells after 96 hrs by MTT assay; type: functional, cell-based; details: HepG2, 96 h
Huh-7 = experiment: Antiproliferative activity against human HuH7 cells after 96 hrs by MTT assay; type: functional, cell-based; details: Huh-7, 96 h
[18] = Mutagenicity in Salmonella typhimurium TA97 at 5 to 500 ug/plate in absence of s9 mix by Ames test; type: toxicity; details: salmonella enterica subsp. enterica serovar typhimurium
In short: (§5)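 Plate incorporation method at 5, 50 and 500 μg/plate, with and without S9 activation. At least three plates per dose, incubated 72 h at 37 °C, revertants counted. Mean revertants compared with vehicle and positive controls.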

[19] = Mutagenicity in Salmonella typhimurium TA1535 at 5 to 500 ug/plate in absence of s9 mix by Ames test; type: toxicity; details: salmonella enterica subsp. enterica serovar typhimurium; in short: as §5

Row | SMILES | MTD [1] [mg/kg] | MTD [2] [mg/kg] | pIC50 (HCT-116 [3]) | IC90 (HCT-116 [3]) [nM] | pIC50 (Histone deacetylase 11) | pIC50 (Histone deacetylase 4) | pIC50 (Histone deacetylase 2) | pIC50 [4] | pIC50 [5] | Activity (HCT-116 [6]) [%] | Activity (HCT-116 [7]) [%] | Activity (HCT-116 [8]) [%] | Activity (HCT-116 [9]) [%] | Activity (HCT-116 [10]) [%] | Tmax [11] [min] | Tmax [12] [min] | Cmax [13] [ng/mL] | Cmax [14] [ng/mL] | AUC(0-t) [15] [ng·h/mL] | AUC(0-t) [16] [ng·h/mL] | other results
1 | COc1ccc(-c2cc(OCCN(C)c3ncc(C(=O)NO)cn3)c3ncnc(C)c3c2)cn1 | > 100 | > 2000 | 8.15 | 2800 | < 6.00 | 6.01 | 8.47 | 6.33 | 5.20 | 4.53 | 16.8 | 9.92 | 29.1 | 2.82 | 1.8 | 108 | 417 | 9.39 | 133 | 23.1 | AUC [17]: 51.4 ng·h/mL; pIC50 (HCT-8): 7.23; pIC50 (U-87 MG): 6.47; pIC50 (NCI-H460): 5.57; pIC50 (SW1990): 6.64; pIC50 (DU-145): 7.18; pIC50 (HepG2): 7.12; pIC50 (Huh-7): 6.62; Activity [18]: Non-Toxic; Activity [19]: Non-Toxic
2 | COc1ncc(-c2cc(OCCCCCCC(=O)NO)c3ncnc(C)c3c2)cc1F | > 100 | > 2000 | 6.82 | 48000 | < 6.00 | < 6.00 | 8.52 | 7.17 | 5.54 | 1.83 | 6.56 | 7.97 | 18.2 | 3.64 | 1.8 | 18 | 3050 | 143 | 551 | 230 | AUC(0-inf) ([17]; ICR): 274 ng·h/mL; pIC50 (HCT-8): 6.49; pIC50 (U-87 MG): 5.49; pIC50 (NCI-H460): 5.52; pIC50 (SW1990): 6.05; pIC50 (DU-145): 6.27; pIC50 (HepG2): 5.96; pIC50 (Huh-7): 5.60; Activity [18]: Non-Toxic; Activity [19]: Non-Toxic
